In ChEMBL document CHEMBL3877249, “Novel 2-aryl-4-(4'-hydroxyphenyl)-5H-indeno[1,2-b]pyridines as potent DNA non-intercalative topoisomerase catalytic inhibitors” (Eur J Med Chem, 2017):
Structures can show the parent of a compound that is named as a salt.

Key:
[1] = molecular target: T1, DNA topoisomerase 1 (Homo sapiens) (UniProt P11387); test: Inhibition of human DNA topoisomerase-1 at 100 uM using supercoiled pBR322 DNA as substrate after 30 mins by ethidium bromide staining based agarose gel electrophoresis relative to control
T1 sequence (whole entry): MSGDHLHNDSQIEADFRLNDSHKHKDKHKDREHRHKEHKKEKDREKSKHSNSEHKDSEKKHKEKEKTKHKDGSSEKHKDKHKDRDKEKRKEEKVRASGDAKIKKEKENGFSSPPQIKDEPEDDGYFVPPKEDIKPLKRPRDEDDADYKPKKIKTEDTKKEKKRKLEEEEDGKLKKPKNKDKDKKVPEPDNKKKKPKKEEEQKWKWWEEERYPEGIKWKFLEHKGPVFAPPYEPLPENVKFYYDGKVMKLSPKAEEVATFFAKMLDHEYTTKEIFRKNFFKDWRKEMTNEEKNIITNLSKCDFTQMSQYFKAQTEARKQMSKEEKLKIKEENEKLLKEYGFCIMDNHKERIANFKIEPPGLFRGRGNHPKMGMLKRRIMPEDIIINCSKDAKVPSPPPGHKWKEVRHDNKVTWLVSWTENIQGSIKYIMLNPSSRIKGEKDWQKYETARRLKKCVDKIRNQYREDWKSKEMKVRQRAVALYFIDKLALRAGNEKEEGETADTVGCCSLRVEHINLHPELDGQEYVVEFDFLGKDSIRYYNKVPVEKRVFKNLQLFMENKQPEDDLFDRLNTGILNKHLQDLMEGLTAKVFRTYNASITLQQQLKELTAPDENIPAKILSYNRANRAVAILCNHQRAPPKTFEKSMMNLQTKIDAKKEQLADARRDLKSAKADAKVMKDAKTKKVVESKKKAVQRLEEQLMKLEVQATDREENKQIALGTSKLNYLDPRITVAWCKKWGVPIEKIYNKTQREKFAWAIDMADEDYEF
Summary of the method: (§1)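 Recombinant human topo I, 1 unit (the amount that fully relaxes supercoiled pBR322), with 100 ng pBR322 DNA at 37 °C for 30 min in 10 mM Tris-HCl pH 7.9, 150 mM NaCl, 0.1% BSA. Compounds were screened at 100 µM, and those above 30% inhibition were retested at 20 µM. Products ran on 1% agarose at 15 V for 7 h in TAE with ethidium bromide staining. Mean ± S.D. from three experiments in triplicate.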

[2] = molecular target: DNA topoisomerase 2-alpha (Homo sapiens) (UniProt P11388); test: Inhibition of human DNA topoisomerase-2alpha at 100 uM using supercoiled pBR322 DNA as substrate after 30 mins by ethidium bromide staining based agarose gel electrophoresis relative to control
DNA topoisomerase 2-alpha (Homo sapiens), sequence (P11388 whole entry): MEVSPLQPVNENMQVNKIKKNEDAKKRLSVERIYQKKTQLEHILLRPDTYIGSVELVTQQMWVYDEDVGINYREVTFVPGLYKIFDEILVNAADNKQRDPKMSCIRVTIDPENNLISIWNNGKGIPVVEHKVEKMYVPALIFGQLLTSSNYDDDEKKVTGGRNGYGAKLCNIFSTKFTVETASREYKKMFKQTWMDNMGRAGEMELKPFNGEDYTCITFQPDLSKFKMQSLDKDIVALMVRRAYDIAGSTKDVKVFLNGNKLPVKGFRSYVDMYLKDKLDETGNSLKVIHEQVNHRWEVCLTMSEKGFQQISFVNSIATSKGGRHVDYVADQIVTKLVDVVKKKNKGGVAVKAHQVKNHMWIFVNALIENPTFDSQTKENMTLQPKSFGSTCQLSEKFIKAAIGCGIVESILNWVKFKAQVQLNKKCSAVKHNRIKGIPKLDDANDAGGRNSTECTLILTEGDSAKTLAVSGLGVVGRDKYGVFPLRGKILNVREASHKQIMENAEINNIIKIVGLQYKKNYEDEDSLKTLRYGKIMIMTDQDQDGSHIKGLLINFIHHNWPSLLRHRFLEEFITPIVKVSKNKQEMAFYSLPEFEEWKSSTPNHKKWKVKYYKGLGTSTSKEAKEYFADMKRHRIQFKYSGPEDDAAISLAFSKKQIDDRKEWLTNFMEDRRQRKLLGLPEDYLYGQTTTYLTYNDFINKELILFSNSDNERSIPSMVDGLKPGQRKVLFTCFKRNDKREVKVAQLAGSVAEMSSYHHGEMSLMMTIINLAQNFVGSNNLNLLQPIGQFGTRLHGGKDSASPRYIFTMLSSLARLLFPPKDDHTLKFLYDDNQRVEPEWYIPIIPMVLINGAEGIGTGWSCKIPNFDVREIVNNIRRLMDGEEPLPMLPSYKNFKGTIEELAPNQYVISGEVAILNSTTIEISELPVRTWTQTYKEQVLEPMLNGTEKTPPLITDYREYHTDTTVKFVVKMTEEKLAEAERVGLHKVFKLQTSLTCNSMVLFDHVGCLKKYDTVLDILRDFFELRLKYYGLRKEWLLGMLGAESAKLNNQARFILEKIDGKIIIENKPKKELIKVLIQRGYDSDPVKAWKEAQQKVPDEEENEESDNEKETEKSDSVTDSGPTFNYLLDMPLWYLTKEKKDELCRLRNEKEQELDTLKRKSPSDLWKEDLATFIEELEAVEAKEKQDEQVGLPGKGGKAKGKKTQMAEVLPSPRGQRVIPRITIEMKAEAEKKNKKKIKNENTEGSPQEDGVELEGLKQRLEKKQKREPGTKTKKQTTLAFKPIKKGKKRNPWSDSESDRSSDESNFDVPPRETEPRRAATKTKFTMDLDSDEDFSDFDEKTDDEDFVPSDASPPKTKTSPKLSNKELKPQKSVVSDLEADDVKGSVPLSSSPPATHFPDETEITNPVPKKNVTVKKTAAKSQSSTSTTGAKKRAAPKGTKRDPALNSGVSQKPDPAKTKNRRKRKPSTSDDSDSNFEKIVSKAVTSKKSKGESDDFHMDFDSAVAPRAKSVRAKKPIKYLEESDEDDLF
Summary of the method: (§2)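 Human topo IIα, 1 unit set by full relaxation of pBR322, with 100 ng pBR322 for 30 min in 10 mM Tris-HCl pH 7.9, 50 mM NaCl, 5 mM MgCl2, 1 mM EDTA and BSA. Stop was with EDTA. Screening was at 100 µM, with retest at 20 µM if inhibition exceeded 30%. Gel was 1% agarose at 25 V for 4 h in TAE, stained with ethidium bromide. Mean ± S.D. from three experiments in triplicate.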

[3] = Antiproliferative activity against human HCT15 cells after 72 hrs by CCK8 assay; assay type: functional, cell-based; details: HCT-15, 72 h
Summary of the method: (§3)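 Cells seeded at 2–4 × 10^4 per well, grown overnight in medium with 10% FBS at 37 °C and 5% CO2. After 4 h FBS starvation they were exposed to graded compound concentrations for 72 h. CCK-8 was added for a further 4 h and absorbance read at 450 nm. IC50 came from a four-parameter logistic fit.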

[4] = Antiproliferative activity against human T47D cells after 72 hrs by CCK8 assay; assay type: functional, cell-based; summary of the method: as §3
[5] = Antiproliferative activity against human DU145 cells after 72 hrs by CCK8 assay; assay type: functional, cell-based; details: DU-145, 72 h; summary of the method: as §3
[6] = Antiproliferative activity against human HeLa cells after 72 hrs by CCK8 assay; assay type: functional, cell-based; summary of the method: as §3
[7] = molecular target: T1, DNA topoisomerase 1 (Homo sapiens); test: Inhibition of human DNA topoisomerase-1 at 20 uM using supercoiled pBR322 DNA as substrate after 30 mins by ethidium bromide staining based agarose gel electrophoresis relative to control; summary of the method: as §1
[8] = molecular target: DNA topoisomerase 2-alpha (Homo sapiens) (UniProt P11388); test: Inhibition of human DNA topoisomerase-2alpha at 20 uM using supercoiled pBR322 DNA as substrate after 30 mins by ethidium bromide staining based agarose gel electrophoresis relative to control; summary of the method: as §2
[9] = Antiproliferative activity against HEK293 cells after 72 hrs by CCK8 assay; assay type: cell-based; details: Homo sapiens, HEK293, 72 h; summary of the method: as §3
[10] = Antiproliferative activity against HFL1 cells after 72 hrs by CCK8 assay; assay type: cell-based; details: Homo sapiens, HFL1, 72 h; summary of the method: as §3
[11] = species: Homo sapiens; test: Inhibition of DNA topoisomerase catalytic activity in human T47D nuclear extract at 50 uM using supercoiled pBR322 DNA as substrate after 24 hrs by ethidium bromide staining based agarose gel electrophoresis relative to control
Summary of the method: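 T47D cells at 5 × 10^5 per 60 mm dish were grown to 80% confluence, washed with FBS-free medium and treated 24 h. Nuclear extracts were prepared in HEPES/MgCl2/KCl/DTT/NP40 buffer, then extracted with NaCl buffer. The amount of extract that fully relaxes 100 ng pBR322 at 37 °C in 20 min was set as the unit. Products were run on agarose in TAE and stained with ethidium bromide (0.5 µg/mL).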

[12] = molecular target: T1, DNA topoisomerase 1 (Homo sapiens); test: Poison activity at human DNA topoisomerase-1 assessed as DNA intercalation by measuring DNA unwinding using pHOT1 DNA as substrate after 30 mins by ethidium bromide staining based agarose gel electrophoresis

Structure (SMILES) | inhibition [1] | inhibition [2] | IC50 [3] | IC50 [4] | IC50 [5] | IC50 [6] | inhibition [7] | inhibition [8] | IC50 [9] | IC50 [10] | inhibition [11] | Activity [12]
Oc1ccc(-c2cc(-c3cccnc3)nc3c2Cc2ccccc2-3)cc1 | 0% | 4% | > 50 µM | > 50 µM | > 50 µM | > 50 µM | – | – | – | – | – | –
c1ccc(-c2cc(-c3ccsc3)nc3c2Cc2ccccc2-3)cc1 | 72.5% | 0.5% | > 50 µM | – | > 50 µM | > 50 µM | 0% | – | – | – | – | –
Oc1cccc(-c2cc(-c3ccccn3)nc3c2Cc2ccccc2-3)c1 | 2.4% | 3.5% | > 50 µM | > 50 µM | > 50 µM | > 50 µM | – | – | – | – | – | –
Oc1cccc(-c2cc(-c3ccoc3)nc3c2Cc2ccccc2-3)c1 | 4.5% | 82.2% | 1.24 µM | 2.91 µM | 1.51 µM | 4.48 µM | – | 29.6% | – | – | – | –
Oc1ccccc1-c1cc(-c2ccncc2)nc2c1Cc1ccccc1-2 | 0% | 75.2% | 2.18 µM | 2.44 µM | 4.7 µM | 5.78 µM | – | 0.9% | – | – | – | –
COc1cc([C@@H]2c3cc4c(cc3[C@@H](O[C@@H]3O[C@@H]5CO[C@@H](C)O[C@H]5[C@H](O)[C@H]3O)[C@H]3COC(=O)[C@H]23)OCO4)cc(OC)c1O [ETOPOSIDE] | – | – | 1.1 to 2.82 µM | – | 0.02 to 13.1 µM | 0.18 to 1.4 µM | – | – | 1.74 µM | 87.6 µM | 61.1% | –
Oc1cccc(-c2cc(-c3ccncc3)nc3c2Cc2ccccc2-3)c1 | 1.3% | 49.5% | 1.94 µM | 1.05 µM | 4.36 µM | 2.41 µM | – | – | – | – | – | –
Oc1ccccc1-c1cc(-c2ccco2)nc2c1Cc1ccccc1-2 | 62.4% | 58.7% | > 50 µM | > 50 µM | > 50 µM | > 50 µM | 27.1% | 20% | – | – | – | –
c1ccc(-c2cc(-c3ccco3)nc3c2Cc2ccccc2-3)cc1 | 18.7% | 41.3% | > 50 µM | – | 7.74 µM | 16.6 µM | – | 5.7% | – | – | – | –
Oc1cccc(-c2cc(-c3cccnc3)nc3c2Cc2ccccc2-3)c1 | 1.5% | 18.5% | 1.87 µM | 1.17 µM | 2.8 µM | 5.19 µM | – | – | – | – | – | –
Oc1ccccc1-c1cc(-c2ccoc2)nc2c1Cc1ccccc1-2 | 0.4% | 1.8% | > 50 µM | > 50 µM | > 50 µM | > 50 µM | – | – | – | – | – | –
Oc1cccc(-c2cc(-c3ccco3)nc3c2Cc2ccccc2-3)c1 | 28.9% | 77.5% | 1.58 µM | 1.07 µM | 3.75 µM | 6.27 µM | – | 36.9% | – | – | – | –
CC[C@@]1(O)C(=O)OCc2c1cc1n(c2=O)Cc2cc3ccccc3nc2-1 [CAMPTOTHECIN] | – | – | 0.31 to 18.9 µM | 13.7 µM | 0.11 to 2.09 µM | 0.4 to 7.32 µM | – | – | 0.83 µM | 1.06 µM | – | –
c1ccc(-c2cc(-c3cccs3)nc3c2Cc2ccccc2-3)cc1 | 56% | 5.8% | > 50 µM | – | > 50 µM | > 50 µM | 0% | – | – | – | – | –
Oc1ccc(-c2cc(-c3ccsc3)nc3c2Cc2ccccc2-3)cc1 | 45.5% | 74.8% | 2.45 µM | 4.52 µM | 3.35 µM | 4.9 µM | 2.5% | 65.9% | – | – | – | –
c1ccc(-c2cc(-c3ccoc3)nc3c2Cc2ccccc2-3)cc1 | 6.4% | 3.9% | 7.05 µM | 17.4 µM | 1.09 µM | 10.8 µM | – | – | – | – | – | –
Oc1ccccc1-c1cc(-c2cccnc2)nc2c1Cc1ccccc1-2 | 0% | 65.5% | 3.52 µM | 5.15 µM | 7.46 µM | 7.8 µM | – | 10.5% | – | – | – | –
Oc1ccc(-c2cc(-c3ccoc3)nc3c2Cc2ccccc2-3)cc1 | 1.4% | 61.4% | 1.83 µM | 2.6 µM | 6.01 µM | 5.21 µM | – | 28% | – | – | – | –
Oc1ccc(-c2cc(-c3ccccn3)nc3c2Cc2ccccc2-3)cc1 | 0% | 14.8% | > 50 µM | > 50 µM | > 50 µM | > 50 µM | – | – | – | – | – | –
c1ccc(-c2cc(-c3ccncc3)nc3c2Cc2ccccc2-3)cc1 | 0% | 2.3% | 16.4 µM | > 50 µM | > 50 µM | > 50 µM | – | – | – | – | – | –
Oc1ccc(-c2cc(-c3ccncc3)nc3c2Cc2ccccc2-3)cc1 | 0% | 1.14% | > 50 µM | > 50 µM | > 50 µM | > 50 µM | – | – | – | – | – | –
Oc1ccccc1-c1cc(-c2ccccn2)nc2c1Cc1ccccc1-2 | 0.5% | 15.2% | > 50 µM | 29.6 µM | > 50 µM | > 50 µM | – | – | – | – | – | –
COc1cc(NS(C)(=O)=O)ccc1Nc1c2ccccc2nc2ccccc12 | – | – | – | – | – | – | – | – | – | – | – | Dose-dependent effect
COc1cccc2c1C(=O)c1c(O)c3c(c(O)c1C2=O)C[C@@](O)(C(=O)CO)C[C@@H]3O[C@H]1C[C@H](N)[C@H](O)[C@H](C)O1 [DOXORUBICIN HYDROCHLORIDE] | – | – | 1.08 to 1.23 µM | 1.34 µM | 0.52 to 1 µM | 0.88 to 1.2 µM | – | – | 4.96 µM | 2.31 µM | – | –
Oc1cccc(-c2cc(-c3ccsc3)nc3c2Cc2ccccc2-3)c1 | 33.1% | 75.5% | 2.49 µM | 1.52 µM | 3.12 µM | 1.74 µM | 0% | 22% | – | – | – | –
Oc1ccccc1-c1cc(-c2ccsc2)nc2c1Cc1ccccc1-2 | 12.8% | 50.2% | > 50 µM | > 50 µM | > 50 µM | > 50 µM | – | 4.9% | – | – | – | –
c1ccc(-c2cc(-c3ccccn3)nc3c2Cc2ccccc2-3)cc1 | 12.3% | 0% | – | – | – | – | – | – | – | – | – | –
